Common to all, as to format: functional, cell-based
Experiment [1] has as its system PC-3. As to the kind of experiment: Cytotoxicity against human PC3 cells. The method in brief: (§1)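 Human cancer cell lines (HCT-15 colon, MCF-7 breast, U-251 central nervous system, PC-3 prostate, K562 leukemia) tested over a dose range using the National Cancer Institute cytotoxicity screening protocol.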
Experiment [2] relates to U-251. Briefly: Cytotoxicity against human U251 cells. The method in brief: as §1
Experiment [3] relates to K562. Briefly: Cytotoxicity against human K562 cells. The method in brief:
as §1

The subject of experiment [4] is HCT-15. As to the kind of experiment: Cytotoxicity against human HCT15 cells. An outline of the steps: as §1
Experiment [5] relates to MCF7. As to the kind of experiment: Cytotoxicity against human MCF7 cells. An outline of the steps: as §1

The structures appear in SMILES notation. Calls of active or inactive are those of the source. The calls are words filed in the database; no cut-off is given here.

With `COc1cccc2c1C(=O)c1c(O)c3c(c(O)c1C2=O)C[C@@](O)(C(=O)CO)C[C@@H]3O[C@H]1C[C@H](N)[C@H](O)[C@H](C)O1` [DOXORUBICIN], the IC50 in experiment [1] was 0.32 µM.

As for `C/C=C(/C)C(=O)O[C@H]1C[C@@H](O)C2=CC(=O)C(=C(C)C)C[C@]2(C)[C@H]1C`, the IC50 in experiment [2] is 24.1 µM; in experiment [3], greater than 100 µM; in experiment [4], greater than 100 µM; in experiment [5], greater than 100 µM; in experiment [1], 33.2 µM.

In the case of `C/C=C(/C)C(=O)O[C@H]1C[C@H]2O[C@]23Cc2occ(C)c2C[C@]3(C)[C@H]1C`, the result in experiment [2], in experiment [3], in experiment [4], in experiment [5] and in experiment [1] was inactive.

Turning to `C=C1C[C@@H](OC(C)=O)[C@@H](C(C)C)[C@@H]2[C@@H](C(C)=O)[C@@H](OC(=O)/C(C)=C\C)C[C@@H]12`, the IC50 came to 13 µM in experiment [2]; 13 µM in experiment [3]; 43.6 µM in experiment [4]; 33.9 µM in experiment [5]; 78.7 µM in experiment [1].

Consider `C/C=C(/C)C(=O)O[C@H]1C[C@@H](O)C2=CC(=O)C(C(C)(C)OO)=C[C@]2(C)[C@H]1C`, for which the IC50 in experiment [2] is 33.7 µM; in experiment [3], 46.3 µM; in experiment [4] it was greater than 100 µM; in experiment [5], greater than 100 µM; in experiment [1] it was 16.5 µM.

Consider `C/C=C(/C)C(=O)O[C@H]1C[C@@H](OC(=O)/C(C)=C/C)C2=CC(=O)C(=C(C)C)C[C@]2(C)[C@H]1C`, for which the IC50 in experiment [2] was 17.6 µM; in experiment [3], 51.1 µM; in experiment [4], 12.8 µM; in experiment [5], 21 µM; in experiment [1], 10.7 µM.

In the case of `C/C=C(/C)C(=O)O[C@H]1C[C@@H](O)C2=CC(=O)C(C(C)(C)O)=C[C@]2(C)[C@H]1C`, the result in experiment [2], in experiment [3], in experiment [4], in experiment [5] and in experiment [1] was inactive.

For the origin of these results see ChEMBL document CHEMBL1148147, “New oplopane and eremophilane derivatives from Robinsonecio gerberifolius” (J Nat Prod, 2003).
